Laboratory results: ChEMBL document CHEMBL4819098, “Novel 1,2,4-triazine-quinoline hybrids: The privileged scaffolds as potent multi-target inhibitors of LPS-induced inflammatory response via dual COX-2 and 15-LOX inhibition” (Eur J Med Chem, 2021)

Legend:
[1] = Selectivity index, ratio of IC50 for ovine COX-1 to IC50 for human recombinant COX-2
Procedure, shortened: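 Enzyme kit assay with ovine COX-1 and human recombinant COX-2. IC50 determined from three replicates. Selectivity index taken as IC50(COX-1)/IC50(COX-2).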

[2] = Inhibition of soybean 15-LOX using arachidonic acid or linolenic acid as substrate in presence of hydrogen peroxide incubated for 5 mins by colorimetric analysis; parameters: species or system Glycine max
RAW264.7 [3] = assay: Inhibition of LPS-induced 15(S)-HETE production in mouse RAW264.7 cells preincubated for 2 hrs followed by LPS stimulation and measured after 20 hrs by ELISA; assay type: functional, cell-based
RAW264.7 [4] = assay: Cytotoxicity against mouse RAW264.7 cells assessed as reduction in cell viability by MTS assay; assay type: cell-based
Procedure, shortened: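 RAW 264.7 macrophage viability at the tested concentrations measured by MTS assay.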

RAW264.7 [5] = assay: Potency index, ratio of celecoxib IC50 to test compound IC50 for inhibition of LPS-induced NO production in mouse RAW264.7 cells preincubated for 2 hrs followed by LPS stimulation and measured after 20 hrs by DAF-FM based fluorescence analysis; assay type: functional; details: time 22 hrs
RAW264.7 [6] = assay: Antioxidant activity in mouse RAW264.7 cells assessed as inhibition of LPS-induced intracellular ROS production preincubated for 2 hrs followed by LPS stimulation and measured after 20 hrs by DCFH-DA staining based fluorescence analysis; assay type: functional, cell-based
RAW264.7 [7] = assay: Potency index, ratio of diclofenac sodium IC50 to test compound IC50 for inhibition of LPS-induced NO production in mouse RAW264.7 cells preincubated for 2 hrs followed by LPS stimulation and measured after 20 hrs by DAF-FM based fluorescence analysis; assay type: functional; details: time 22 hrs
[8] = target: T1, Prostaglandin G/H synthase 2 (Homo sapiens, UniProt P35354); assay: Inhibition of human recombinant COX-2 using arachidonic acid as substrate preincubated with enzyme for 5 mins followed by substrate addition by colorimetric analysis
T1 sequence (P35354 whole entry): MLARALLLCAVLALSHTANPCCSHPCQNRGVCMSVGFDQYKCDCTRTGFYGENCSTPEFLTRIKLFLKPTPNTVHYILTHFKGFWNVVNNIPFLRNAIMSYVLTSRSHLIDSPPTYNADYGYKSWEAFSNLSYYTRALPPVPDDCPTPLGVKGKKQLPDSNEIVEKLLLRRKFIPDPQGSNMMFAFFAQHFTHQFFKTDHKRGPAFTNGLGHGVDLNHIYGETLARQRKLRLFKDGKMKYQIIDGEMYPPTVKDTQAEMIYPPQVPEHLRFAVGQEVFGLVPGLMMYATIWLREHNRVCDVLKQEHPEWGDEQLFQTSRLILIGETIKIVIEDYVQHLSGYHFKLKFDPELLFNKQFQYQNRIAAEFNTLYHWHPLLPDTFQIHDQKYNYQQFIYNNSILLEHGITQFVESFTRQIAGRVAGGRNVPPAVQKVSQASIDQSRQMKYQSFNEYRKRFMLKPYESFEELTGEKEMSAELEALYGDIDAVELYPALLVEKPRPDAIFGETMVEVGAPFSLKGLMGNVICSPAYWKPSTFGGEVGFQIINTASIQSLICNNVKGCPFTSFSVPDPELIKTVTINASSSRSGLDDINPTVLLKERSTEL

[9] = target: T2, Prostaglandin G/H synthase 1 (Ovis aries, UniProt P05979); assay: Inhibition of ovine COX-1 using arachidonic acid as substrate preincubated with enzyme for 5 mins followed by substrate addition by colorimetric analysis
T2 sequence (P05979 whole entry): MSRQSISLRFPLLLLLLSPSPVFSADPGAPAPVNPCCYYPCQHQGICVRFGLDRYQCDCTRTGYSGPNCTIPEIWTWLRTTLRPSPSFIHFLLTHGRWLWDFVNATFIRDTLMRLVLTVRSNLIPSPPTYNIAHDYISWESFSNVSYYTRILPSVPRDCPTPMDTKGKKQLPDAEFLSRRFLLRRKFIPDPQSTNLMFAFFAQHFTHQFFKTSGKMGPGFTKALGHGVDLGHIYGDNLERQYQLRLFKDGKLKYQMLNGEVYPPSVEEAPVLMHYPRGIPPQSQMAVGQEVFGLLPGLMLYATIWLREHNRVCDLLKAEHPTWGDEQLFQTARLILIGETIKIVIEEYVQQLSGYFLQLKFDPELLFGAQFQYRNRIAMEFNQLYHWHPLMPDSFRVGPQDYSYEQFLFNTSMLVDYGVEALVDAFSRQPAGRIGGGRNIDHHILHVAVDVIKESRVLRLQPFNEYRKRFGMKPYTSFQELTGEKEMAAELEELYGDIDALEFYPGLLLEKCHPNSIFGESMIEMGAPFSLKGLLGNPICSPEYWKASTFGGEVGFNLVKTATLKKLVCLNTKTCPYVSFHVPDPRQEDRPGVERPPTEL

[10] = target: T3, Prostaglandin G/H synthase 2 (Homo sapiens) (UniProt P35354); assay: Potency index, ratio of diclofenac sodium IC50 to test compound IC50 for human recombinant COX-2 using arachidonic acid as substrate preincubated with enzyme for 5 mins followed by substrate addition by colorimetric analysis
T3 sequence (whole entry): T1 sequence (P35354 whole entry)

RAW264.7 [11] = assay: Inhibition of LPS-induced NO production in mouse RAW264.7 cells preincubated for 2 hrs followed by LPS stimulation and measured after 20 hrs by DAF-FM based fluorescence analysis; assay type: functional, cell-based
RAW264.7 [12] = assay: Inhibition of LPS-induced TNFalpha production in mouse RAW264.7 cells preincubated for 2 hrs followed by LPS stimulation and measured after 20 hrs by ELISA; assay type: functional, cell-based
RAW264.7 [13] = assay: Inhibition of LPS-induced IL-6 production in mouse RAW264.7 cells preincubated for 2 hrs followed by LPS stimulation and measured after 20 hrs by ELISA; assay type: functional, cell-based
RAW264.7 [14] = assay: Potency index, ratio of diclofenac sodium IC50 to test compound IC50 for inhibition of LPS-induced IL-6 production in mouse RAW264.7 cells preincubated for 2 hrs followed by LPS stimulation and measured after 20 hrs by ELISA; assay type: functional; details: time 22 hrs
RAW264.7 [15] = assay: Potency index, ratio of celecoxib IC50 to test compound IC50 for inhibition of LPS-induced IL-6 production in mouse RAW264.7 cells preincubated for 2 hrs followed by LPS stimulation and measured after 20 hrs by ELISA; assay type: functional; details: time 22 hrs
RAW264.7 [16] = assay: Cytotoxicity against mouse RAW264.7 cells assessed as reduction in cell viability at 50 uM by MTS assay; assay type: cell-based; details: raw264.7, 50 µM

COc1cc(Cc2n[nH]c(=S)n(/N=C/c3cc4cc(C)ccc4nc3O)c2=O)cc(OC)c1OC
Ratio IC50 [1]: 177 | IC50 [2]: 2.06 µM | IC50 (RAW264.7 [3]): 8.86 µM | Activity (RAW264.7 [4]): Non-Toxic | Ratio IC50 (RAW264.7 [5]): 3 | IC50 (RAW264.7 [6]): 6.67 µM | Ratio IC50 (RAW264.7 [7]): 6 | IC50 [8]: 0.065 µM | IC50 [9]: 11.5 µM | Ratio IC50 [10]: 12.9 | IC50 (RAW264.7 [11]): 6.34 µM

COc1ccc2nc(O)c(/C=N/n3c(=S)[nH]nc(Cc4cc(OC)c(OC)c(OC)c4)c3=O)cc2c1
Ratio IC50 [1]: 197 | IC50 [2]: 2.57 µM | IC50 (RAW264.7 [3]): > 50 µM | IC50 (RAW264.7 [12]): > 50 µM | Activity (RAW264.7 [4]): Non-Toxic | IC50 (RAW264.7 [13]): > 50 µM | IC50 (RAW264.7 [6]): > 50 µM | IC50 [8]: 0.06 µM | IC50 [9]: 11.8 µM | Ratio IC50 [10]: 14 | IC50 (RAW264.7 [11]): > 50 µM

CC(C)Oc1ccc2nc(O)c(/C=N/n3c(=S)[nH]nc(Cc4ccccc4)c3=O)cc2c1
Ratio IC50 [1]: 20.6 | IC50 [2]: 3.49 µM | IC50 (RAW264.7 [3]): 0.42 µM | IC50 (RAW264.7 [12]): 34.6 µM | Activity (RAW264.7 [4]): Non-Toxic | IC50 (RAW264.7 [13]): 12.9 µM | IC50 (RAW264.7 [6]): 1.91 µM | IC50 [8]: 0.32 µM | IC50 [9]: 6.6 µM | Ratio IC50 [10]: 2.6 | IC50 (RAW264.7 [11]): > 50 µM

COc1cc(Cc2n[nH]c(=S)n(/N=C/c3cc4cc(C)ccc4nc3O)c2=O)ccc1O
Ratio IC50 [1]: 121 | IC50 [2]: 1.97 µM | IC50 (RAW264.7 [3]): > 50 µM | IC50 (RAW264.7 [12]): > 50 µM | Activity (RAW264.7 [4]): Non-Toxic | IC50 (RAW264.7 [13]): > 50 µM | IC50 (RAW264.7 [6]): > 50 µM | IC50 [8]: 0.085 µM | IC50 [9]: 10.3 µM | IC50 (RAW264.7 [11]): > 50 µM

O=c1c(Cc2cccs2)n[nH]c(=S)n1/N=C/c1cc2ccccc2nc1O
Ratio IC50 [1]: 140 | IC50 [2]: 2.13 µM | IC50 (RAW264.7 [3]): > 50 µM | IC50 (RAW264.7 [12]): > 50 µM | Activity (RAW264.7 [4]): Non-Toxic | IC50 (RAW264.7 [13]): > 50 µM | IC50 (RAW264.7 [6]): > 50 µM | IC50 [8]: 0.079 µM | IC50 [9]: 11.1 µM | IC50 (RAW264.7 [11]): 9.37 µM

COc1ccc2nc(O)c(/C=N/n3c(=S)[nH]nc(Cc4ccccc4)c3=O)cc2c1
Ratio IC50 [1]: 154 | IC50 [2]: 1.97 µM | IC50 (RAW264.7 [3]): 3.91 µM | IC50 (RAW264.7 [12]): > 50 µM | Activity (RAW264.7 [4]): Non-Toxic | IC50 (RAW264.7 [13]): 5.98 µM | Ratio IC50 (RAW264.7 [14]): 2.2 | Ratio IC50 (RAW264.7 [5]): 3 | IC50 (RAW264.7 [6]): 3.95 µM | Ratio IC50 (RAW264.7 [7]): 6 | IC50 [8]: 0.068 µM | IC50 [9]: 10.5 µM | Ratio IC50 [10]: 12.4 | Ratio IC50 (RAW264.7 [15]): 1.9 | IC50 (RAW264.7 [11]): 6.93 µM

COc1ccc2cc(/C=N/n3c(=S)[nH]nc(Cc4cc(OC)c(OC)c(OC)c4)c3=O)c(O)nc2c1
IC50 [2]: 2.18 µM | IC50 (RAW264.7 [3]): 18.6 µM | IC50 (RAW264.7 [12]): 2.61 µM | Activity (RAW264.7 [4]): Non-Toxic | IC50 (RAW264.7 [13]): 5.54 µM | Ratio IC50 (RAW264.7 [14]): 2.3 | IC50 (RAW264.7 [6]): 4.52 µM | IC50 [8]: 0.097 µM | IC50 [9]: 9.7 µM | Ratio IC50 [10]: 8.7 | Ratio IC50 (RAW264.7 [15]): 2 | IC50 (RAW264.7 [11]): > 50 µM

COc1ccc2cc(/C=N/n3c(=S)[nH]nc(Cc4ccccc4)c3=O)c(O)nc2c1
Ratio IC50 [1]: 140 | IC50 [2]: 2.32 µM | IC50 (RAW264.7 [3]): 3.6 µM | IC50 (RAW264.7 [12]): 8.41 µM | Activity (RAW264.7 [16]): Toxic | Activity (RAW264.7 [4]): Non-Toxic | IC50 (RAW264.7 [13]): 7.36 µM | IC50 (RAW264.7 [6]): 3.78 µM | IC50 [8]: 0.073 µM | IC50 [9]: 10.2 µM | Ratio IC50 [10]: 11.5 | Ratio IC50 (RAW264.7 [15]): 1.5 | IC50 (RAW264.7 [11]): 16.1 µM

Cc1ccc2nc(O)c(/C=N/n3c(=S)[nH]nc(Cc4ccccc4)c3=O)cc2c1
Ratio IC50 [1]: 21.1 | IC50 [2]: 2.66 µM | IC50 (RAW264.7 [3]): 21.3 µM | IC50 (RAW264.7 [12]): 30.3 µM | Activity (RAW264.7 [4]): Non-Toxic | IC50 (RAW264.7 [13]): 13.5 µM | IC50 (RAW264.7 [6]): 7.31 µM | IC50 [8]: 0.28 µM | IC50 [9]: 5.9 µM | Ratio IC50 [10]: 3 | IC50 (RAW264.7 [11]): 33.5 µM

O=c1c(Cc2ccccc2)n[nH]c(=S)n1/N=C/c1cc2ccccc2nc1O
Ratio IC50 [1]: 209 | IC50 [2]: 2.12 µM | IC50 (RAW264.7 [3]): > 50 µM | IC50 (RAW264.7 [12]): > 50 µM | Activity (RAW264.7 [4]): Non-Toxic | IC50 (RAW264.7 [13]): > 50 µM | IC50 (RAW264.7 [6]): > 50 µM | IC50 [8]: 0.054 µM | IC50 [9]: 11.3 µM | Ratio IC50 [10]: 15.6 | IC50 (RAW264.7 [11]): > 50 µM

Cc1ccc2nc(O)c(/C=N/n3c(=S)[nH]nc(Cc4cccs4)c3=O)cc2c1
Ratio IC50 [1]: 81.8 | IC50 [2]: 2.38 µM | IC50 (RAW264.7 [3]): 7.13 µM | IC50 (RAW264.7 [12]): 3.4 µM | Activity (RAW264.7 [4]): Non-Toxic | IC50 (RAW264.7 [13]): 11.8 µM | IC50 (RAW264.7 [6]): 10.9 µM | IC50 [8]: 0.11 µM | IC50 [9]: 9 µM | Ratio IC50 [10]: 7.6 | IC50 (RAW264.7 [11]): 36.8 µM
